Among the data in ChEMBL document CHEMBL3228043, “Alkylating nucleosides. 2. Synthesis and cytostatic activity of bromomethylpyrazole and pyrazole nitrogen mustard nucleosides” (1979) are EC50 values, retold here.

For the experiment, the system named is HeLa. The experiment is described as follows: Cytostatic activity against human HeLa cells after 72 hrs by FCR-based colorimetric method. To be noted: read-out: ED50 (the source's name). The class given is functional. In short, it runs like this: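 HeLa cells seeded at 10⁵ cells/mL in Minimal Eagle's medium with 10% fetal calf serum in Leighton tubes at 37 °C; after 2-3 h attachment, compound added as suspension in sterile saline with 0.05% (v/v) Tween 80 (10% of final volume). Incubated 72 h at 37 °C; growth estimated from cell protein by Oyama-Eagle colorimetric method; 6-mercaptopurine positive control.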

Values after ≈ are worked out from the molar mass of the structure shown.

For the molecule `CCOC(=O)c1cc(CBr)nn1[C@@H]1O[C@H](COC(C)=O)[C@@H](OC(C)=O)[C@H](OC(C)=O)[C@H]1OC(C)=O`, the EC50 amounted to 5 µg/mL (≈ 8.88 µM).

For the molecule `CCOC(=O)c1cc(CBr)nn1[C@H]1O[C@H](COC(C)=O)[C@@H](OC(C)=O)[C@H](OC(C)=O)[C@H]1OC(C)=O`, the EC50 is 5 µg/mL (≈ 8.88 µM).

Consider `CCOC(=O)c1cc(CBr)nn1[C@@H]1OC[C@@H](OC(C)=O)[C@@H](OC(C)=O)[C@H]1OC(C)=O`, for which the EC50 stood at 2 µg/mL (≈ 4.07 µM).

For `CCOC(=O)c1cc(CBr)nn1[C@@H]1O[C@H](COC(C)=O)[C@@H](OC(C)=O)[C@H]1OC(C)=O`, the EC50 was found to be 2.5 µg/mL (≈ 5.09 µM).

Consider `CCOC(=O)c1cc(CBr)n([C@@H]2O[C@H](COC(C)=O)[C@@H](OC(C)=O)[C@H](OC(C)=O)[C@H]2OC(C)=O)n1`, for which the EC50 was 6 µg/mL (≈ 10.7 µM).

Consider `CC(=O)OC[C@H]1O[C@@H](n2nc(CBr)cc2C(N)=O)[C@H](OC(C)=O)[C@@H](OC(C)=O)[C@@H]1OC(C)=O`, for which the EC50 is 4 µg/mL (≈ 7.49 µM).

In the case of `CC(=O)O[C@@H]1[C@H](OC(C)=O)[C@H](OC(C)=O)CO[C@H]1n1nc(CBr)cc1C(N)=O`, the EC50 turned out to be 3 µg/mL (≈ 6.49 µM).

As to `CC(=O)OC[C@H]1O[C@@H](n2nc(CBr)cc2C(N)=O)[C@H](OC(C)=O)[C@@H]1OC(C)=O`, the EC50 came out at 2 µg/mL (≈ 4.33 µM).

On to `CC(=O)OC[C@H]1O[C@@H](n2nc(C(N)=O)cc2CBr)[C@H](OC(C)=O)[C@@H]1OC(C)=O`, for which the EC50 is 2 µg/mL (≈ 4.33 µM).

For the molecule `Br.NCc1cc(C(N)=O)n([C@@H]2O[C@H](CO)[C@@H](O)[C@H](O)[C@H]2O)n1`, the EC50 is greater than 100 µg/mL.

`Br.NCc1cc(C(N)=O)n([C@@H]2OC[C@@H](O)[C@@H](O)[C@H]2O)n1`: the EC50 was greater than 100 µg/mL.

With `Br.NCc1cc(C(N)=O)n([C@@H]2O[C@H](CO)[C@@H](O)[C@H]2O)n1`, the EC50 is greater than 100 µg/mL.

`CCOC(=O)c1cc(CN(CCCl)CCCl)nn1[C@@H]1O[C@H](COC(C)=O)[C@@H](OC(C)=O)[C@H](OC(C)=O)[C@H]1OC(C)=O`: the EC50 was greater than 100 µg/mL.

Take `CCOC(=O)c1cc(CN(CCCl)CCCl)nn1[C@@H]1OC[C@@H](OC(C)=O)[C@@H](OC(C)=O)[C@H]1OC(C)=O`: the EC50 is greater than 100 µg/mL.

Regarding `CCOC(=O)c1cc(CN(CCCl)CCCl)nn1[C@@H]1O[C@H](COC(C)=O)[C@@H](OC(C)=O)[C@H]1OC(C)=O`, the EC50 was greater than 100 µg/mL.

On to `CC(=O)OC[C@H]1O[C@@H](n2nc(CN(CCCl)CCCl)cc2C(N)=O)[C@H](OC(C)=O)[C@@H](OC(C)=O)[C@@H]1OC(C)=O`, for which the EC50 is greater than 100 µg/mL.

In the case of `CC(=O)O[C@@H]1[C@H](OC(C)=O)[C@H](OC(C)=O)CO[C@H]1n1nc(CN(CCCl)CCCl)cc1C(N)=O`, the EC50 is 50 µg/mL (≈ 95.5 µM).

`CC(=O)OC[C@H]1O[C@@H](n2nc(CN(CCCl)CCCl)cc2C(N)=O)[C@H](OC(C)=O)[C@@H]1OC(C)=O`: the EC50 was 35 µg/mL (≈ 66.9 µM).

Take `Sc1ncnc2nc[nH]c12` [MERCAPTOPURINE ANHYDROUS]: the EC50 was found to be 0.1 µg/mL (≈ 0.657 µM).
